Data published in ChEMBL document CHEMBL4825754, “Antiviral evaluation of hydroxyethylamine analogs: Inhibitors of SARS-CoV-2 main protease (3CLpro), a virtual screening and simulation approach” (Bioorg Med Chem, 2021).

Tests used:
[1] = biological target: Replicase polyprotein 1ab (Severe acute respiratory syndrome coronavirus 2) (UniProt P0DTD1); experiment: Inhibition of SARS-CoV-2 3CLpro using TVLQ-AMC probe as substrate at 50 uM preincubated with enzyme for 5 mins followed by substrate addition and measured after 3 hrs for every 15 mins for 1 hr by FRET assay; settings: time 245.0 min
Outline: (§1)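 3CLpro (0.4 µM final) preincubated 5 min at room temperature with compound in Tris-HCl pH 7.3, 1 mM EDTA. TVLQ-AMC added to 40 µM final. Fluorescence (ex 364/em 440 nm) read every 15 min for 1 h and at 3 h, in triplicate. Values normalized to the mean 3 h no-inhibitor control set as 100.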

[2] = biological target: Replicase polyprotein 1ab (Severe acute respiratory syndrome coronavirus 2) (UniProt P0DTD1); experiment: Inhibition of SARS-CoV-2 3CLpro using TVLQ-AMC probe as substrate at 10 uM preincubated with enzyme for 5 mins followed by substrate addition and measured after 3 hrs for every 15 mins for 1 hr by FRET assay; settings: time 245.0 min; outline: as §1
SARS-CoV-2 [3] = experiment: Antiviral activity against SARS-CoV-2 infected in African green monkey Vero E6 cells assessed as inhibition of viral spread cells preincubated with compound for 1 hr followed by viral infection for 1 hr and later washed with PBS followed by re-incubated with compound for 48 hrs; format: functional, organism-based, Severe acute respiratory syndrome coronavirus 2
SARS-CoV-2 [4] = experiment: Antiviral activity against SARS-CoV-2 infected in African green monkey Vero E6 cells assessed as inhibition of viral entry cells preincubated with compound for 1 hr followed by viral infection for 1 hr and later washed with PBS followed by re-incubated with compound for 24 hrs; format: functional, organism-based, Severe acute respiratory syndrome coronavirus 2
Vero C1008 [5] = experiment: Cytotoxicity against African green monkey Vero E6 cells assessed as effect on nuclei count; format: cell-based; settings: chlorocebus sabaeus
Vero C1008 [6] = experiment: Cytotoxicity against African green monkey Vero E6 cells assessed as reduction in cell survival at 50 uM; format: cell-based; settings: chlorocebus sabaeus, vero c1008, 50 µM
[7] = Severe acute respiratory syndrome coronavirus 2, Vero C1008

Compound	inhibition [1] [%]	inhibition [2] [%]	IC50 (SARS-CoV-2 [3]; [7]) [µM]	IC50 (SARS-CoV-2 [4]; [7]) [µM]	Activity (Vero C1008 [5])	IC50 (SARS-CoV-2 [3]; vero e6) [µM]	IC50 (SARS-CoV-2 [4]; vero e6) [µM]	Activity (Vero C1008 [6])
IVERMECTIN [listing 1 of 2 here]	90	85	–	–	–	–	–	–
Cc1ccc2c(c1)C(=O)N([C@H](Cc1ccccc1)C(=O)N[C@@H](Cc1ccccc1)[C@@H](O)CN1CCN(C[C@H](O)[C@H](Cc3ccccc3)NC(=O)[C@@H](Cc3ccccc3)N3C(=O)c4ccc(C)cc4C3=O)CC1)C2=O	12	5	14.7	10.9	Non-Toxic	–	–	–
IVERMECTIN [listing 2 of 2 here]	–	–	–	–	–	6.02	2.7	Toxic
CC(C)(C)OC(=O)N[C@@H](Cc1ccccc1)[C@@H](O)CN1CCC(N2CCCCC2)CC1	12	5	10.1	6.33	Non-Toxic	–	–	–
CC(C)(C)OC(=O)NC(Cc1ccccc1)C(=O)N[C@@H](Cc1ccccc1)[C@@H](O)CN1CCN(Cc2ccc(C(F)(F)F)cc2)CC1 (some centres undefined)	12	5	12.5	–	Non-Toxic	–	–	–
